Test results as given in ChEMBL document CHEMBL1821613, “Synthesis and evaluation of 5-substituted 2'-deoxyuridine monophosphate analogues as inhibitors of flavin-dependent thymidylate synthase in Mycobacterium tuberculosis” (J Med Chem, 2011).

Legend:
[1] = biological target: T1, Flavin-dependent thymidylate synthase (Mycobacterium tuberculosis, UniProt P9WG57); assay: Inhibition of Mycobacterium tuberculosis ThyX-mediated dTMP synthesis using [5-3H]dUMP as substrate after 10 mins by liquid scintillation counting
T1 sequence (P9WG57 whole entry): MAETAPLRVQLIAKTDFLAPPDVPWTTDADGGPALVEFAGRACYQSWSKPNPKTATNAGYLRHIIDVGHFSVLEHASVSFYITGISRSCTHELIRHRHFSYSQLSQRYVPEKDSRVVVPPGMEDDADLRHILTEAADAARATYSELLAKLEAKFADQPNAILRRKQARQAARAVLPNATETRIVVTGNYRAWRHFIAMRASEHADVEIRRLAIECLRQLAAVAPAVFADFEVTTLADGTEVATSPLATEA
In short: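 Purified M. tuberculosis ThyX with 20 μM mTHF, 10 μM FAD and 500 μM NADPH; reaction started with [5-3H]dUMP (13 Ci/mmol, stock 2 μM), run 10 min at room temperature, stopped with TCA/dUMP. Unreacted substrate removed with activated charcoal (15 min on ice, then centrifugation); tritiated water in supernatant counted. IC50 from dose-response curves of percent activity versus control.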

[2] = biological target: T2, Thymidylate synthase ThyA (Mycobacterium tuberculosis, UniProt P9WFR9); assay: Inhibition of Mycobacterium tuberculosis His-tagged ThyA-mediated dTMP synthesis expressed in BL21 (DE3) Escherichia coli RbCl cells after 30 mins by photometric assay
T2 sequence (P9WFR9 whole entry): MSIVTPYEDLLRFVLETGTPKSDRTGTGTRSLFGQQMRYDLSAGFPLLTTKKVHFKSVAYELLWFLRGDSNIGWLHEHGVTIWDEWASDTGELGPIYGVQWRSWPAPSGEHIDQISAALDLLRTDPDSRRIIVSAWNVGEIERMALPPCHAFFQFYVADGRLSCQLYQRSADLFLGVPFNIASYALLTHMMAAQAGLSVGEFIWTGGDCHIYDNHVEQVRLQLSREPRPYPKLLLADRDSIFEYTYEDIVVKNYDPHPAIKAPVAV

[3] = biological target: T3, Flavin-dependent thymidylate synthase (Mycobacterium tuberculosis) (UniProt P9WG57); assay: Inhibition of Mycobacterium tuberculosis ThyX-mediated dTMP synthesis using [5-3H]dUMP as substrate at 50 uM after 10 mins by liquid scintillation counting
T3 sequence (whole entry): T1 sequence (P9WG57 whole entry)
In short: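 Compounds tested at a single 50 μM dose on purified M. tuberculosis ThyX with 20 μM mTHF, 10 μM FAD, 500 μM NADPH. [5-3H]dUMP (13 Ci/mmol, stock 2 μM) added to start, 10 min at room temperature, TCA/dUMP stop, charcoal cleanup, tritiated water counted by scintillation; percent inhibition relative to control.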

SMILES | IC50 [1] | IC50 [2] | inhibition [3]
CCCC(=O)NCC#Cc1cn([C@H]2C[C@H](O)[C@@H](COP(=O)(O)O)O2)c(=O)[nH]c1=O | 26.2 µM | > 50 µM | 72%
CCCCCCCCCCC#Cc1cn([C@@H]2O[C@H](COP(=O)(O)O)[C@@H](O)[C@@H]2O)c(=O)[nH]c1=O | > 50 µM | > 50 µM | 19%
CCCCNC(=O)CCCCC#Cc1cn([C@@H]2O[C@H](COP(=O)(O)O)[C@@H](O)[C@@H]2O)c(=O)[nH]c1=O | > 50 µM | > 50 µM | 21%
CCCCCCCC(=O)NCC#Cc1cn([C@H]2C[C@H](O)[C@@H](COP(=O)(O)O)O2)c(=O)[nH]c1=O | 0.91 µM | > 50 µM | 92.8%
COc1cccc(-c2cn([C@H]3C[C@H](O)[C@@H](COP(=O)(O)O)O3)c(=O)[nH]c2=O)c1 | > 50 µM | > 50 µM | 16%
CCCCCCNC(=O)NCC#Cc1cn([C@H]2C[C@H](O)[C@@H](COP(=O)(O)O)O2)c(=O)[nH]c1=O | 4.84 µM | > 50 µM | 90.9%
O=C(Cc1ccccc1)NCC#Cc1cn([C@H]2C[C@H](O)[C@@H](COP(=O)(O)O)O2)c(=O)[nH]c1=O | 7.3 µM | > 50 µM | 86.9%
CCCCNC(=O)CCCCC#Cc1cn([C@H]2C[C@H](O)[C@@H](COP(=O)(O)O)O2)c(=O)[nH]c1=O | 8.03 µM | > 50 µM | 74.6%
CCCCCCCS(=O)(=O)NCC#Cc1cn([C@H]2C[C@H](O)[C@@H](COP(=O)(O)O)O2)c(=O)[nH]c1=O | 6.93 µM | > 50 µM | 84.7%
N#C/C=C/c1cn([C@H]2C[C@H](O)[C@@H](COP(=O)(O)O)O2)c(=O)[nH]c1=O | 7.4 µM | > 50 µM | 81.3%
CCCCCCCCCCC#Cc1cn([C@H]2C[C@H](O)[C@@H](COP(=O)(O)O)O2)c(=O)[nH]c1=O | 27.8 µM | > 50 µM | 82.6%
CCCCCC(=O)NCC#Cc1cn([C@H]2C[C@H](O)[C@@H](COP(=O)(O)O)O2)c(=O)[nH]c1=O | 8.61 µM | > 50 µM | 89.9%
O=c1[nH]c(=O)n([C@H]2C[C@H](O)[C@@H](COP(=O)(O)O)O2)cc1-c1ccc(F)cc1 | 10 µM | > 50 µM | 74%
O=c1[nH]c(=O)n([C@H]2C[C@H](O)[C@@H](COP(=O)(O)O)O2)cc1F | 0.29 µM | 0.57 µM | 95.1%
